The test system of this experiment is Plasmodium falciparum. As to the kind of experiment: Antimalarial activity against Plasmodium falciparum NF54 after 36-40 hrs. Type of experiment: functional. The gist of the method: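 P. falciparum NF-54 kept in RPMI-1640 with 25 mM Hepes, 1% D-glucose, 0.23% sodium bicarbonate, 10% heat-inactivated human serum; D-sorbitol (5%) synchronized to ring stage. ~1% ring parasitaemia, 3% haematocrit; compound […] µg/mL, duplicate wells, 37 °C candle jar, 36–40 h. Giemsa smears scored microscopically; MIC = concentration blocking full maturation to schizonts. Pyrimethamine reference.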

Experimental findings from ChEMBL document CHEMBL1143151, “Design, synthesis and antimalarial activity of benzene and isoquinoline sulfonamide derivatives” (2008) are described below.

A word on the MIC: it is the least concentration at which growth counts as inhibited.

≈ marks a conversion by molar mass, not a printed value.

In the case of `O=S(=O)(c1ccccc1)N1CCN(c2ccccn2)CC1`, the lowest concentration to inhibit growth (MIC) was 10 µg/mL (≈ 33 µM).

Molecule `O=[N+]([O-])c1ccc(S(=O)(=O)N2CCN(c3ccccn3)CC2)cc1` gave an MIC of 10 µg/mL (≈ 28.7 µM). `O=[N+]([O-])c1ccc(S(=O)(=O)N2CCN(Cc3ccccc3)CC2)cc1` displayed an MIC of 10 µg/mL (≈ 27.7 µM). Take `Cc1ccc(S(=O)(=O)N2CCN(CCO)CC2)cc1`: the minimal inhibitory concentration (MIC) was determined as 10 µg/mL (≈ 35.2 µM).

Turning to `COc1ccc(CCNS(=O)(=O)c2ccc(C)cc2)cc1OC`, the MIC was found to be 10 µg/mL (≈ 29.8 µM). Turning to `O=[N+]([O-])c1ccc(S(=O)(=O)NCCCN2CCOCC2)cc1`, the MIC is 10 µg/mL (≈ 30.4 µM). The same measure for `O=S(=O)(NCCCN1CCOCC1)c1ccccc1`: 10 µg/mL (≈ 35.2 µM). The same measure for `CN(CC(O)CNCc1ccccc1)S(=O)(=O)c1cccc2cnccc12` (centres undefined): 10 µg/mL (≈ 25.9 µM); for `Cc1ccc(S(=O)(=O)N2CCN(Cc3ccccc3)CC2)cc1`: 10 µg/mL (≈ 30.3 µM).

In turn, `O=S(=O)(c1ccccc1)N1CCN(CCO)CC1` had a minimal inhibitory concentration (MIC) of 10 µg/mL (≈ 37 µM). Take `CN(CC(O)CNCCc1c[nH]c2ccccc12)S(=O)(=O)c1cccc2cnccc12` (centres undefined): the MIC is 10 µg/mL (≈ 22.8 µM).

For the molecule `CN(CC(O)CNCc1ccco1)S(=O)(=O)c1cccc2cnccc12` (centres undefined), the lowest concentration to inhibit growth (MIC) was 10 µg/mL (≈ 26.6 µM). The same measure for `CN(CC(O)CNCc1ccc(Cl)cc1Cl)S(=O)(=O)c1cccc2cnccc12` (centres undefined): 2 µg/mL (≈ 4.4 µM); for `O=S(=O)(c1cccc2cnccc12)N1CCN(CCO)CC1`: 50 µg/mL (≈ 156 µM). The same measure for `CN1CCN(S(=O)(=O)c2ccc([N+](=O)[O-])cc2)CC1`: 10 µg/mL (≈ 35 µM); for `Cc1ccc(S(=O)(=O)N2CCN(c3ccc(Cl)cc3)CC2)cc1`: 10 µg/mL (≈ 28.5 µM).

The molecule `COc1ccc(CCNS(=O)(=O)c2ccccc2)cc1OC` came in with an MIC of 10 µg/mL (≈ 31.1 µM). The same measure for `Cc1ccc(S(=O)(=O)NCCCn2ccnc2)cc1`: 10 µg/mL (≈ 35.8 µM); for `O=[N+]([O-])c1ccc(S(=O)(=O)N2CCN(CCO)CC2)cc1`: 10 µg/mL (≈ 31.7 µM); for `COc1ccc(CCNCC(O)CN(C)S(=O)(=O)c2cccc3cnccc23)cc1OC` (centres undefined): 10 µg/mL (≈ 21.8 µM). The same measure for `NCCN1CCN(S(=O)(=O)c2cccc3cnccc23)CC1`: 10 µg/mL (≈ 31.2 µM). The same measure for `CN(CC(O)CNCc1ccccc1Cl)S(=O)(=O)c1cccc2cnccc12` (centres undefined): 10 µg/mL (≈ 23.8 µM); for `CN(CC(O)CNCCCn1ccnc1)S(=O)(=O)c1cccc2cnccc12` (centres undefined): 50 µg/mL (≈ 124 µM). In turn, `CN(CC(O)CNCc1ccc(Cl)cc1)S(=O)(=O)c1cccc2cnccc12` (centres undefined) came in with an MIC of 10 µg/mL (≈ 23.8 µM). With `O=S(=O)(c1ccccc1)N1CCN(c2ccc(Cl)cc2)CC1` the figure was 10 µg/mL (≈ 29.7 µM); with `O=[N+]([O-])c1ccc(S(=O)(=O)N2CCN(c3cccc(Cl)c3)CC2)cc1`, 10 µg/mL (≈ 26.2 µM); with `CN1CCN(S(=O)(=O)c2ccccc2)CC1`, 10 µg/mL (≈ 41.6 µM).

`Cc1ccc(S(=O)(=O)NCCCN2CCOCC2)cc1`: the MIC was 10 µg/mL (≈ 33.5 µM). In turn, `CN(CC(O)CNCCc1ccc(O)cc1)S(=O)(=O)c1cccc2cnccc12` (centres undefined) displayed an MIC of 50 µg/mL (≈ 120 µM). With `Cc1ccc(S(=O)(=O)N2CCN(C)CC2)cc1`, the MIC worked out at 10 µg/mL (≈ 39.3 µM). The same measure for `CN(CC(O)CNCc1ccc(Cl)c(Cl)c1)S(=O)(=O)c1cccc2cnccc12` (centres undefined): 2 µg/mL (≈ 4.4 µM); for `COc1ccc(CCNS(=O)(=O)c2ccc([N+](=O)[O-])cc2)cc1OC`: 10 µg/mL (≈ 27.3 µM); for `COc1ccc(CCNCC(O)CN(C)S(=O)(=O)c2cccc3cnccc23)cc1` (centres undefined): 10 µg/mL (≈ 23.3 µM). The molecule `CCc1nc(N)nc(N)c1-c1ccc(Cl)cc1` [PYRIMETHAMINE] came in with an MIC of 10 µg/mL (≈ 40.2 µM).
